Source: ChEMBL document CHEMBL3259740, “Design, synthesis and evaluation of novel diaryl urea derivatives as potential antitumor agents” (Eur J Med Chem, 2014)

Legend:
MX1 = experiment: Cytotoxicity against human MX1 cells assessed as growth inhibition after 120 hrs by MTT assay; assay type: functional, cell-based; conditions: MX1, 120 h
Procedure, shortened: (§1)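 Cells kept in DMEM with 10% FBS, penicillin and streptomycin at 37 °C, 5% CO2. Seeded at 2000 cells/well, grown 24 h, then exposed to a range of compound concentrations for 120 h. MTT at 0.5 mg/mL added for 4 h at 37 °C. Formazan dissolved in DMSO, absorbance read at 570 nm. IC50 is the mean of three determinations.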

A-375 = experiment: Cytotoxicity against human A375 cells assessed as growth inhibition after 120 hrs by MTT assay; assay type: functional, cell-based; conditions: A-375, 120 h; procedure, shortened: as §1
HepG2 = experiment: Cytotoxicity against human HepG2 cells assessed as growth inhibition after 120 hrs by MTT assay; assay type: functional, cell-based; conditions: HepG2, 120 h; procedure, shortened: as §1
KETR3 = experiment: Cytotoxicity against human Ketr3 cells assessed as growth inhibition after 120 hrs by MTT assay; assay type: functional, cell-based; conditions: KETR3, 120 h; procedure, shortened: as §1
HT-29 [1] = experiment: Cytotoxicity against human HT-29 cells assessed as growth inhibition after 120 hrs by MTT assay; assay type: functional, cell-based; conditions: HT-29, 120 h; procedure, shortened: as §1
[2] = molecular target: Serine/threonine-protein kinase B-raf (Homo sapiens, UniProt P15056); experiment: Inhibition of B-Raf (unknown origin) after 1 hr by ADP-Glo assay
[3] = molecular target: RAF proto-oncogene serine/threonine-protein kinase (Homo sapiens, UniProt P04049); experiment: Inhibition of C-Raf (unknown origin) after 1 hr by ADP-Glo assay
Procedure, shortened: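 Run in duplicate. Kinase, substrate, ATP and compound reacted 1 h at 30 °C. ADP-Glo reagent was added to stop the reaction, followed by 40 min at 27 °C. Kinase detection reagent was then added for a further 30 min at the same temperature before luminescence reading.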

HT-29 [4] = experiment: Potency index, ratio of sorafenib IC50 to compound IC50 for human HT-29 cells; assay type: functional

RAF proto-oncogene serine/threonine-protein kinase, sequence (P04049 whole entry): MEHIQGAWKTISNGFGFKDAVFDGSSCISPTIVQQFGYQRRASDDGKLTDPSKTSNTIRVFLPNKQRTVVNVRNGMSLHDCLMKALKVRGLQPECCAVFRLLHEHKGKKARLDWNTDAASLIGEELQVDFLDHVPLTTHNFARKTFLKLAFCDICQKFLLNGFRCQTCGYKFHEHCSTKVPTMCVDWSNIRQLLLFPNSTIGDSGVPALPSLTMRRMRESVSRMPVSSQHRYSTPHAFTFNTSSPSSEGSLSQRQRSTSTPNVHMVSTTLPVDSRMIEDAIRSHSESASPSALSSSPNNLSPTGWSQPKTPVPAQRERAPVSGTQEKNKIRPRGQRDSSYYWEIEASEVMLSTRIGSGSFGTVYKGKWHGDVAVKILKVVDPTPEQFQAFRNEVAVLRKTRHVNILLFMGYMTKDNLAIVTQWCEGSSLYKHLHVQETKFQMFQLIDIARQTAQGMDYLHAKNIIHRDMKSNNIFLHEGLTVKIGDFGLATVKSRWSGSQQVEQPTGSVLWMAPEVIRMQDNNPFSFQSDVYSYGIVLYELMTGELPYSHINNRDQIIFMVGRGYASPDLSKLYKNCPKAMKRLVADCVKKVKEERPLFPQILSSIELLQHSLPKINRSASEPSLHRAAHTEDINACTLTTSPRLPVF
Serine/threonine-protein kinase B-raf, sequence (P15056 whole entry): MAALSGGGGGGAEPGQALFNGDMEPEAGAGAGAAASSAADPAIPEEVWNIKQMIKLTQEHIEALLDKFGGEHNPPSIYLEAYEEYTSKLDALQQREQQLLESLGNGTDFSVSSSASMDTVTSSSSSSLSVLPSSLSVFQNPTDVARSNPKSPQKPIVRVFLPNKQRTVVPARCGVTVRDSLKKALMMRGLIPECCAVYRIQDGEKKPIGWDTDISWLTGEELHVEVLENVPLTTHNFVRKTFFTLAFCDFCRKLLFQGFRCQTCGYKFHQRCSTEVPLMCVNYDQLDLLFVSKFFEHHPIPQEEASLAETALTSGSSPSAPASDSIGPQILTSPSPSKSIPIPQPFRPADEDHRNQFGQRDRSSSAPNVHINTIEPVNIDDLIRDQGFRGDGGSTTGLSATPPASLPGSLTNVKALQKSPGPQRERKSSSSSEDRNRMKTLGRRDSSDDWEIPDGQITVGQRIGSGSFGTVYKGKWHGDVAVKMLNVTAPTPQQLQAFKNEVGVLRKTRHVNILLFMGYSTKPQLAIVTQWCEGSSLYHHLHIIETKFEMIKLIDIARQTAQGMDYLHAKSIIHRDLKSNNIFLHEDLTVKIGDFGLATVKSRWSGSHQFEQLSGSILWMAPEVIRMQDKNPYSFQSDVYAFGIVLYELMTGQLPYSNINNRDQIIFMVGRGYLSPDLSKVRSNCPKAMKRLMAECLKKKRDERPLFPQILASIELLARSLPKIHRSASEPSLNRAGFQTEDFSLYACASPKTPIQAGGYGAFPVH

CNC(=O)/C=C/c1ccc(NC(=O)Nc2ccc(Cl)c(C(F)(F)F)c2)cc1
IC50 (MX1): 13.8 µM | IC50 (A-375): 20.9 µM | IC50 (HepG2): 20.4 µM | IC50 (KETR3): 21.2 µM | IC50 (HT-29 [1]): 11.7 µM

CC(NC(=O)/C=C/c1ccc(NC(=O)Nc2ccc(Cl)c(C(F)(F)F)c2)cc1)c1ccccc1 (centres undefined)
IC50 (MX1): 3.13 µM | IC50 (A-375): 20.8 µM | IC50 (HepG2): 12.2 µM | IC50 (KETR3): 21.2 µM | IC50 (HT-29 [1]): 1.06 µM

CC(NC(=O)/C=C/c1ccc(NC(=O)Nc2cc(C(F)(F)F)ccc2Cl)cc1)c1ccccc1 (centres undefined)
IC50 (MX1): 1.89 µM | IC50 (A-375): 40.9 µM | IC50 (HepG2): 35.9 µM | IC50 (KETR3): 14.3 µM | IC50 (HT-29 [1]): 4.19 µM

O=C(/C=C/c1ccc(NC(=O)Nc2ccc(Cl)c(C(F)(F)F)c2)cc1)NC1CCC1
IC50 (MX1): 4.53 µM | IC50 (A-375): 15.4 µM | IC50 (HepG2): 7.51 µM | IC50 (KETR3): 17.3 µM | IC50 (HT-29 [1]): 4.43 µM

CC1CN(C(=O)/C=C/c2ccc(NC(=O)Nc3ccc(Cl)c(C(F)(F)F)c3)cc2)CC(C)O1 (centres undefined)
IC50 (MX1): 12.8 µM | IC50 (A-375): > 50 µM | IC50 (HepG2): 45.9 µM | IC50 (KETR3): > 50 µM | IC50 (HT-29 [1]): 9.1 µM

CNC(=O)CCc1ccc(NC(=O)Nc2ccc(Cl)c(C(F)(F)F)c2)cc1
IC50 (MX1): 20.4 µM | IC50 (A-375): 25.2 µM | IC50 (HepG2): 21 µM | IC50 (KETR3): 24 µM | IC50 (HT-29 [1]): 20.6 µM

CC(NC(=O)CCc1ccc(NC(=O)Nc2ccc(Cl)c(C(F)(F)F)c2)cc1)c1ccccc1 (centres undefined)
IC50 (MX1): > 50 µM | IC50 (A-375): > 50 µM | IC50 (HepG2): > 50 µM | IC50 (KETR3): > 50 µM | IC50 (HT-29 [1]): 26.5 µM

O=C(CCc1ccc(NC(=O)Nc2ccc(Cl)c(C(F)(F)F)c2)cc1)NC1CCC1
IC50 (MX1): 24 µM | IC50 (A-375): > 50 µM | IC50 (HepG2): > 50 µM | IC50 (KETR3): > 50 µM | IC50 (HT-29 [1]): 21.3 µM

CC1CN(C(=O)CCc2ccc(NC(=O)Nc3ccc(Cl)c(C(F)(F)F)c3)cc2)CC(C)O1 (centres undefined)
IC50 (MX1): > 50 µM | IC50 (A-375): > 50 µM | IC50 (HepG2): > 50 µM | IC50 (KETR3): > 50 µM | IC50 (HT-29 [1]): > 50 µM

CNC(=O)/C(C)=C/c1ccc(NC(=O)Nc2ccc(Cl)c(C(F)(F)F)c2)cc1
IC50 (MX1): > 50 µM | IC50 (A-375): > 50 µM | IC50 (HepG2): 44.3 µM | IC50 (KETR3): > 50 µM | IC50 (HT-29 [1]): > 50 µM

C/C(=C\c1ccc(NC(=O)Nc2ccc(Cl)c(C(F)(F)F)c2)cc1)C(=O)NC(C)c1ccccc1 (centres undefined)
IC50 (MX1): > 50 µM | IC50 (A-375): > 50 µM | IC50 (HepG2): > 50 µM | IC50 (KETR3): > 50 µM | IC50 (HT-29 [1]): > 50 µM

C/C(=C\c1ccc(NC(=O)Nc2ccc(Cl)c(C(F)(F)F)c2)cc1)C(=O)N1CC(C)OC(C)C1 (centres undefined)
IC50 (MX1): > 50 µM | IC50 (A-375): > 50 µM | IC50 (HepG2): > 50 µM | IC50 (KETR3): > 50 µM | IC50 (HT-29 [1]): > 50 µM

CNC(=O)/C=C(\C)c1ccc(NC(=O)Nc2ccc(Cl)c(C(F)(F)F)c2)cc1
IC50 (MX1): > 50 µM | IC50 (A-375): > 50 µM | IC50 (HepG2): > 50 µM | IC50 (KETR3): > 50 µM | IC50 (HT-29 [1]): > 50 µM

C/C(=C\C(=O)NC(C)c1ccccc1)c1ccc(NC(=O)Nc2ccc(Cl)c(C(F)(F)F)c2)cc1 (centres undefined)
IC50 (MX1): > 50 µM | IC50 (A-375): > 50 µM | IC50 (HepG2): > 50 µM | IC50 (KETR3): > 50 µM | IC50 (HT-29 [1]): > 50 µM

C/C(=C\C(=O)N1CC(C)OC(C)C1)c1ccc(NC(=O)Nc2ccc(Cl)c(C(F)(F)F)c2)cc1 (centres undefined)
IC50 (MX1): > 50 µM | IC50 (A-375): 46.2 µM | IC50 (HepG2): > 50 µM | IC50 (KETR3): > 50 µM | IC50 (HT-29 [1]): 26.2 µM

CNC(=O)/C=C/Oc1ccc(NC(=O)Nc2ccc(Cl)c(C(F)(F)F)c2)cc1
IC50 (MX1): 18.8 µM | IC50 (A-375): 36.8 µM | IC50 (HepG2): 24.2 µM | IC50 (KETR3): > 50 µM | IC50 (HT-29 [1]): > 50 µM

CC(NC(=O)/C=C/Oc1ccc(NC(=O)Nc2ccc(Cl)c(C(F)(F)F)c2)cc1)c1ccccc1 (centres undefined)
IC50 (MX1): 13.7 µM | IC50 (A-375): 20.7 µM | IC50 (HepG2): 14.1 µM | IC50 (KETR3): 14.5 µM | IC50 (HT-29 [1]): > 50 µM

CC(NC(=O)/C=C/Oc1ccc(NC(=O)Nc2cc(C(F)(F)F)ccc2Cl)cc1)c1ccccc1 (centres undefined)
IC50 (MX1): 16.1 µM | IC50 (A-375): 16 µM | IC50 (HepG2): 11.9 µM | IC50 (KETR3): 16.4 µM | IC50 (HT-29 [1]): > 50 µM

CNC(=O)C#Cc1ccc(NC(=O)Nc2ccc(Cl)c(C(F)(F)F)c2)cc1
IC50 (MX1): 26.4 µM | IC50 (A-375): > 50 µM | IC50 (HepG2): 23.3 µM | IC50 (KETR3): 24.7 µM | IC50 (HT-29 [1]): 14 µM

CC(NC(=O)C#Cc1ccc(NC(=O)Nc2ccc(Cl)c(C(F)(F)F)c2)cc1)c1ccccc1 (centres undefined)
IC50 (MX1): 12.8 µM | IC50 (A-375): 16.8 µM | IC50 (HepG2): 20.5 µM | IC50 (KETR3): 21.4 µM | IC50 (HT-29 [1]): 4.92 µM

CC(NC(=O)C#Cc1ccc(NC(=O)Nc2cc(C(F)(F)F)ccc2Cl)cc1)c1ccccc1 (centres undefined)
IC50 (MX1): 16.1 µM | IC50 (A-375): 30.5 µM | IC50 (HepG2): 19 µM | IC50 (KETR3): 23.2 µM | IC50 (HT-29 [1]): 3.17 µM

CNC(=O)c1cccc(-c2ccc(NC(=O)Nc3ccc(Cl)c(C(F)(F)F)c3)cc2)c1
IC50 (MX1): > 50 µM | IC50 (A-375): 46.5 µM | IC50 (HepG2): 37.1 µM | IC50 (KETR3): 39.3 µM | IC50 (HT-29 [1]): 29.3 µM

CC(NC(=O)c1cccc(-c2ccc(NC(=O)Nc3ccc(Cl)c(C(F)(F)F)c3)cc2)c1)c1ccccc1 (centres undefined)
IC50 (MX1): 5.24 µM | IC50 (A-375): 5.17 µM | IC50 (HepG2): 5.67 µM | IC50 (KETR3): 6.46 µM | IC50 (HT-29 [1]): 6.32 µM | IC50 [2]: > 50 µM | IC50 [3]: > 50 µM

CC(NC(=O)c1ccc(-c2ccc(NC(=O)Nc3ccc(Cl)c(C(F)(F)F)c3)cc2)cc1)c1ccccc1 (centres undefined)
IC50 (MX1): 4.63 µM | IC50 (A-375): 12.8 µM | IC50 (HepG2): 16.8 µM | IC50 (KETR3): 19.3 µM | IC50 (HT-29 [1]): 5.96 µM

CC(NC(=O)c1ccc(-c2ccc(NC(=O)Nc3cc(C(F)(F)F)ccc3Cl)cc2)cc1)c1ccccc1 (centres undefined)
IC50 (MX1): 17.7 µM | IC50 (A-375): 16.9 µM | IC50 (HepG2): 18.4 µM | IC50 (KETR3): 16.8 µM | IC50 (HT-29 [1]): 6.57 µM

CC1CN(C(=O)c2ccc(-c3ccc(NC(=O)Nc4ccc(Cl)c(C(F)(F)F)c4)cc3)cc2)CC(C)O1 (centres undefined)
IC50 (MX1): > 50 µM | IC50 (A-375): > 50 µM | IC50 (HepG2): 31.1 µM | IC50 (KETR3): 41.9 µM | IC50 (HT-29 [1]): 2.05 µM | Ratio IC50 (HT-29 [4]): 8

CC1CN(C(=O)c2ccc(-c3ccc(NC(=O)Nc4cc(C(F)(F)F)ccc4Cl)cc3)cc2)CC(C)O1 (centres undefined)
IC50 (MX1): > 50 µM | IC50 (A-375): > 50 µM | IC50 (HepG2): > 50 µM | IC50 (KETR3): > 50 µM | IC50 (HT-29 [1]): 1.9 µM | Ratio IC50 (HT-29 [4]): 8

CNC(=O)c1cc(Oc2ccc(NC(=O)Nc3ccc(Cl)c(C(F)(F)F)c3)cc2)ccn1 [SORAFENIB]
IC50 (MX1): 8.27 µM | IC50 (A-375): 9.17 µM | IC50 (HepG2): 8.67 µM | IC50 (KETR3): 18.8 µM | IC50 (HT-29 [1]): 15.2 µM
